{"source": "ChEMBL document CHEMBL1938297", "about": "“Synthesis, radiofluorination and pharmacological evaluation of a fluoromethyl spirocyclic PET tracer for central σ1 receptors and comparison with fluoroalkyl homologs” (Bioorg Med Chem, 2012)", "key": {"Lung": {"test_system": "Lung", "assay": "Biodistribution in CD1 mouse lung at 300 kBq, iv after 5 mins by gamma counting", "type": "ADME, organism-based", "settings": "in vivo; call rule not given here", "outline": "(§1)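 Female CD-1 mice received the 18F tracer iv at 300 kBq in 0.9% NaCl containing 5% ethanol; 3–6 animals per time point (5, 30, 60, 120 min p.i.). Animals anaesthetized, blood and urine collected, killed by cervical luxation, organs dissected and weighed, counted in calibrated gamma counter. %ID/g = tissue counts / initial dose counts / tissue weight; mean with SD.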"}, "Mus musculus [1]": {"test_system": "Mus musculus", "assay": "Biodistribution in CD1 mouse fat at 300 kBq, iv after 5 mins by gamma counting", "type": "ADME, organism-based, Adipose tissue", "settings": "in vivo", "outline": "(§2)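 Female CD-1 mice received [18F]1 (300 kBq) i.v.; 3–6 animals per time point anesthetized at 5, 30, 60 or 120 min p.i., blood and urine collected, animals euthanized by cervical dislocation, organs dissected and weighed. Radioactivity counted in a calibrated gamma counter; % ID/g = tissue counts / initial dose counts / tissue weight; means with SD.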"}, "Mus musculus [2]": {"test_system": "Mus musculus", "assay": "Biodistribution in CD1 mouse eye at 300 kBq, iv after 60 mins by gamma counting", "type": "ADME, organism-based", "settings": "in vivo, 1 h", "outline": "as §2"}, "Cerebellum": {"test_system": "Cerebellum", "assay": "Biodistribution in CD1 mouse cerebellum at 300 kBq, iv after 120 mins by gamma counting", "type": "ADME, organism-based", "settings": "in vivo, 2 h", "outline": "as §2"}, "Stomach": {"test_system": "Stomach", "assay": "Biodistribution in CD1 mouse stomach at 300 kBq, iv after 5 mins by gamma counting", "type": "ADME, organism-based", "settings": "in vivo", "outline": "as §1"}, "Mus musculus [3]": {"test_system": "Mus musculus", "assay": "Biodistribution in CD1 mouse facial nucleus in brain saggital section at 24 MBq, iv at 45 mins by autoradiography", "type": "ADME, organism-based", "settings": "in vivo, 0.75 h", "outline": "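Female CD-1 mouse given [18F]1 (24 MBq) i.v. and sacrificed at 45 min. Brain hemispheres frozen in isopentane (−35 °C), cut into 12 µm sagittal cryosections, thaw-mounted, air-dried and exposed to 18F-sensitive storage phosphor screens. Anterior olfactory bulb served as nontarget region for target-to-nontarget ratios.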"}, "[4]": {"assay": "Biodistribution in CD1 mouse intestinal content at 300 kBq, iv after 5 mins by gamma counting", "type": "ADME, organism-based, Intestine", "settings": "in vivo", "outline": "as §1"}}, "data": [{"smiles": "[18F]CC1OC2(CCN(Cc3ccccc3)CC2)c2ccccc21", "note": "(configuration not stated)", "values": [{"measurement": "Drug uptake", "setting": "Lung", "result": 18.01, "unit": "% ID/g"}, {"measurement": "Drug uptake", "setting": "Mus musculus [1]", "result": 1.12, "unit": "% ID/g"}, {"measurement": "Drug uptake", "setting": "Mus musculus [2]", "result": 0.87, "unit": "% ID/g"}, {"measurement": "Drug uptake", "setting": "Cerebellum", "result": 4.02, "unit": "% ID/g"}, {"measurement": "Drug uptake", "setting": "Stomach", "result": 2.62, "unit": "% ID/g"}, {"measurement": "Drug uptake", "setting": "Mus musculus [3]", "result": "Active"}, {"measurement": "Drug uptake", "setting": "[4]", "result": 0.39, "unit": "% ID/g"}]}]}
